Measured values: ChEMBL document CHEMBL1156501, “Ibogaine, a noncompetitive inhibitor of serotonin transport, acts by stabilizing the cytoplasm-facing state of the transporter” (J Biol Chem, 2007)
Activity calls are given as the source filed them. The calls are words filed in the database; no cut-off is given here.

Legend:
[1] = target: T1, Sodium-dependent serotonin transporter (Homo sapiens, UniProt P31645)
[2] = target: T1, Sodium-dependent serotonin transporter; assay: Displacement of [125I]beta-CIT from human SERT in human platelet membrane in presence of 5 uM ibogaine; format: cell membranes
[3] = tested on: Sodium-dependent serotonin transporter (Rattus norvegicus), P31652 [S277C]; assay: Effect on 2-(aminoethyl)methanethiosulphonate hydrobromide-induced inactivation of rat SERT S277C mutant assessed as increase in rate constant for inactivation
Procedure, shortened: (§1)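 Membranes from HeLa cells expressing rat SERT cysteine mutants were filter-bound and treated for 10 min with a range of MTSEA concentrations plus 10 μM ibogaine, 5-HT or cocaine. After washing, residual 0.1 nM [125I]β-CIT binding was measured. The MTSEA concentration giving half-maximal inactivation was used to calculate the inactivation rate constant.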

[4] = species: Rattus norvegicus; assay: Effect on 2-(aminoethyl)methanethiosulphonate hydrobromide-induced inactivation of rat SERT K279 mutant
Procedure, shortened: (§2)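 Membranes from HeLa cells expressing rat SERT X5C or K279C (X5C background) were treated with 2 mM MTSEA plus graded ibogaine. Membranes were washed free of MTSEA and ibogaine, then residual binding was measured with 0.1 nM [125I]β-CIT for 1.5 h at room temperature.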

[5] = tested on: Sodium-dependent serotonin transporter (Rattus norvegicus), P31652 [K272C]; assay: Effect on 2-(aminoethyl)methanethiosulphonate hydrobromide-induced inactivation of rat SERT K272C mutant assessed as increase in rate constant for inactivation
Procedure, shortened: as §1

[6] = species: Rattus norvegicus; assay: Effect on 2-(aminoethyl)methanethiosulphonate hydrobromide-induced inactivation of rat SERT […] mutant assessed as increase in rate constant for inactivation
Procedure, shortened: as §1

[7] = tested on: Sodium-dependent serotonin transporter (Rattus norvegicus), P31652 [T284C]; assay: Effect on 2-(aminoethyl)methanethiosulphonate hydrobromide-induced inactivation of rat SERT T284C mutant assessed as increase in rate constant for inactivation
Procedure, shortened: as §1

[8] = tested on: Sodium-dependent serotonin transporter (Rattus norvegicus), P31652 [T276C]; assay: Effect on 2-(aminoethyl)methanethiosulphonate hydrobromide-induced inactivation of rat SERT T276C mutant assessed as increase in rate constant for inactivation
Procedure, shortened: as §1

[9] = species: Rattus norvegicus; assay: Inhibition of 2-(aminoethyl)methanethiosulphonate hydrobromide-induced inactivation of rat SERT S277 mutant assessed as drug level causing half maximal protection from inactivation
Procedure, shortened: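 Membranes from HeLa cells expressing rat SERT S277C were treated with 50 μM MTSEA plus graded cocaine, ibogaine or 5-HT. After washing, residual [125I]β-CIT binding was measured. The drug concentration giving half-maximal protection from or potentiation of inactivation was fitted by nonlinear regression.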

[10] = tested on: Sodium-dependent serotonin transporter (Rattus norvegicus), P31652 [S404C]; assay: Effect on 2-(aminoethyl)methanethiosulphonate hydrobromide-induced inactivation of rat SERT S404C mutant assessed as increase in rate constant for inactivation
Procedure, shortened: as §1

[11] = species: Rattus norvegicus; assay: Effect on 2-(aminoethyl)methanethiosulphonate hydrobromide-induced inactivation of rat SERT X5C mutant
Procedure, shortened: as §2

[12] = tested on: Sodium-dependent serotonin transporter (Rattus norvegicus), P31652 [G273C]; assay: Effect on 2-(aminoethyl)methanethiosulphonate hydrobromide-induced inactivation of rat SERT G273C mutant assessed as increase in rate constant for inactivation
Procedure, shortened: as §1

[13] = tested on: Sodium-dependent serotonin transporter (Rattus norvegicus), P31652 [Y107C]; assay: Effect on 2-(aminoethyl)methanethiosulphonate hydrobromide-induced inactivation of rat SERT Y107C mutant assessed as increase in rate constant for inactivation
Procedure, shortened: as §1

[14] = tested on: Sodium-dependent serotonin transporter (Rattus norvegicus), P31652 [V281C]; assay: Effect on 2-(aminoethyl)methanethiosulphonate hydrobromide-induced inactivation of rat SERT V281C mutant assessed as increase in rate constant for inactivation
Procedure, shortened: as §1

[15] = target: T2, Sodium-dependent serotonin transporter (Rattus norvegicus, UniProt P31652); assay: Inhibition of [3H]5HT uptake at rat SERT expressed in HeLa cells; format: cell-based
[16] = target: T2, Sodium-dependent serotonin transporter; assay: Displacement of [125I]beta-CIT from rat SERT expressed in HeLa cells; format: cell-based
[17] = compound: COC(=O)[C@H]1[C@@H](OC(=O)c2ccccc2)C[C@@H]2CC[C@H]1N2C; assay: (§3) Inhibition of [3H]5HT transport at rat SERT expressed in pig LLC-PK1 cells at 5 uM; format: cell-based
Procedure, shortened: (§4)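 LLC-PK1 cells stably expressing rat SERT were grown as monolayers. Uptake of [3H]5-HT at varied concentrations was measured for 5 min with or without 5 μM ibogaine. Nonspecific uptake was defined with 100 μM cocaine. Km and Vmax were fitted, with an Eadie-Hofstee plot also shown.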

[18] = compound: CC[C@H]1C[C@H]2C[C@H]3c4[nH]c5ccc(OC)cc5c4CCN(C2)[C@@H]13; assay: as §3; format: cell-based
Procedure, shortened: as §4

T1 sequence (P31645 whole entry): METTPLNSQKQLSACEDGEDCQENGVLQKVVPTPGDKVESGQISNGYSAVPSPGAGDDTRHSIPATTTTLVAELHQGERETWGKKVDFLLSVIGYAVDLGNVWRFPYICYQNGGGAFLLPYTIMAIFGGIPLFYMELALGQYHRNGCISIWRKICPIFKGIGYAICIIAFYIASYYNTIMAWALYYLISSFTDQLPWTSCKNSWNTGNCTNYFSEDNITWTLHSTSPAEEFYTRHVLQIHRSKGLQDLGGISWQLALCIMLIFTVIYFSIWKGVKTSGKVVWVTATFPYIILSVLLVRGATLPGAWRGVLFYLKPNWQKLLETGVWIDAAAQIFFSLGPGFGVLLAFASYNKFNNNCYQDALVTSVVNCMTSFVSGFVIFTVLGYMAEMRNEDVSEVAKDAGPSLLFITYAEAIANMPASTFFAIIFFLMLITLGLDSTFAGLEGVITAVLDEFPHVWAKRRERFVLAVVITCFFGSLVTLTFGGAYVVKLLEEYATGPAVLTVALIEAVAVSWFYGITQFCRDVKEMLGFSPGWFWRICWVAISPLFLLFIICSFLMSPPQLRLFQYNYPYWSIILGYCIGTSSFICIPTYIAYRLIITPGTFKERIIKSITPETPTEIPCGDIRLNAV

| Molecule | Activity [3] | Activity [5] | Activity [6] | Activity [7] | Activity [8] | Activity [9] [µM] | Activity [10] | Activity [12] | Activity [13] | Activity [14] | also measured |
| --- | --- | --- | --- | --- | --- | --- | --- | --- | --- | --- | --- |
| COC(=O)[C@H]1[C@@H](c2ccc(I)cc2)C[C@@H]2CC[C@H]1N2C | – | – | – | – | – | – | – | – | – | – | Kd [1]: 0.88 nM; Kd [2]: 2.82 nM |
| CC[C@H]1C[C@H]2C[C@H]3c4[nH]c5ccc(OC)cc5c4CCN(C2)[C@@H]13 | Active | Active | Active | Active | Active | 0.98 | Active | Active | Active | Active | Activity [4]: inactive; Activity [11]: inactive |
| CC[C@H]1C[C@@H]2C[C@H]3c4[nH]c5ccc(OC)cc5c4CCN(C2)[C@@H]13 [IBOGAINE] | – | – | – | – | – | – | – | – | – | – | IC50 [15]: 6300 nM; IC50 [16]: 2500 nM |
| COC(=O)[C@H]1[C@@H](OC(=O)c2ccccc2)C[C@@H]2CC[C@H]1N2C | – | – | – | – | – | 0.58 | – | – | – | – | – |
| NCCc1c[nH]c2ccc(O)cc12 | Active | Active | Active | inactive | Active | 0.68 | Active | Active | Active | Active | – |
| Sodium-dependent serotonin transporter (Rattus norvegicus), P31652 (protein) METTPLNSQKVLSECKDREDCQENGVLQKGVPTTADRAEPSQISNGYSAVPSTSAGDEASHSIPAATTTLVAEIRQGERETWGKKMDFLLSVIGYAVDLGNIWRFPYICYQNGGGAFLLPYTIMAIFGGIPLFYMELALGQYHRNGCISIWRKICPIFKGIGYAICIIAFYIASYYNTIIAWALYYLISSLTDRLPWTSCTNSWNTGNCTNYFAQDNITWTLHSTSPAEEFYLRHVLQIHQSKGLQDLGTISWQLTLCIVLIFTVIYFSIWKGVKTSGKVVWVTATFPYIVLSVLLVRGATLPGAWRGVVFYLKPNWQKLLETGVWVDAAAQIFFSLGPGFGVLLAFASYNKFNNNCYQDALVTSVVNCMTSFVSGFVIFTVLGYMAEMRNEDVSEVAKDAGPSLLFITYAEAIANMPASTFFAIIFFLMLITLGLDSTFAGLEGVITAVLDEFPHIWAKRREWFVLIVVITCVLGSLLTLTSGGAYVVTLLEEYATGPAVLTVALIEAVAVSWFYGITQFCSDVKEMLGFSPGWFWRICWVAISPLFLLFIICSFLMSPPQLRLFQYNYPHWSIVLGYCIGMSSVICIPTYIIYRLISTPGTLKERIIKSITPETPTEIPCGDIRMNAV | – | – | – | – | – | – | – | – | – | – | Km [17]: 0.2 µM; Vmax [17]: 35.7 pmol/min/mg; Km [18]: 0.17 µM; Vmax [18]: 14 pmol/min/mg |
